Source: ChEMBL document CHEMBL1131001, “Syntheses and anticholinesterase activities of (3aS)-N1, N8-bisnorphenserine, (3aS)-N1,N8-bisnorphysostigmine, their antipodal isomers, and other potential metabolites of phenserine” (J Med Chem, 1998)

Assays:
[1] = target: T1, Cholinesterase (Homo sapiens, UniProt P06276); test: Anticholinesterase activity against plasma Butyrylcholinesterase (BChE) in humans.; format: cell-free
[2] = target: T2, Acetylcholinesterase (Homo sapiens, UniProt P22303); test: Anticholinesterase activity against erythrocyte acetylcholinesterase (AChE) in humans.
T2 sequence (P22303 whole entry): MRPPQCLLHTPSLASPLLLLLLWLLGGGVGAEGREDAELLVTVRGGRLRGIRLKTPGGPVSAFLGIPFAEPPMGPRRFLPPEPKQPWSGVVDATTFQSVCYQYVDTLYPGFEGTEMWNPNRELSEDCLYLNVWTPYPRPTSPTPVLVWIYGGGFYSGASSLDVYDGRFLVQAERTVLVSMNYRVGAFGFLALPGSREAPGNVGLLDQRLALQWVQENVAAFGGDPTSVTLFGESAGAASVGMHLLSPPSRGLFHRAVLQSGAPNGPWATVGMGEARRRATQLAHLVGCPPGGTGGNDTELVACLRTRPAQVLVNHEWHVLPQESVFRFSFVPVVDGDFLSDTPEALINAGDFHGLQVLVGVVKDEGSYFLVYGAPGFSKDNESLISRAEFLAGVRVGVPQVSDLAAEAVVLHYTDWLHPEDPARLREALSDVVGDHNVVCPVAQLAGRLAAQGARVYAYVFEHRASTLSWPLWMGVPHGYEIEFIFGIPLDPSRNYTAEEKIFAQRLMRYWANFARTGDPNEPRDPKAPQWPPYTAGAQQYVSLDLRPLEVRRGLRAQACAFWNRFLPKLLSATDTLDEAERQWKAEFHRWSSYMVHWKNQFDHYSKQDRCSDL
In short: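 Human red blood cells, freshly collected, were washed five times in isotonic saline, lysed in 0.1 M Na3PO4 pH 7.4 with 0.5% Triton-X, and diluted 1:200. Compounds in half-log dilutions from 0.3 nM were preincubated with enzyme for 30 min at room temperature in pH 8.0 phosphate.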

[3] = target: T2, Acetylcholinesterase; test: Anticholinesterase activity against erythrocyte acetylcholinesterase (AChE) in humans.(no detectable activity at 3*10e-5 M)
[4] = target: T1, Cholinesterase; test: Anticholinesterase activity against plasma Butyrylcholinesterase (BChE) in humans.(no detectable activity at 3*10e-5 M); format: cell-free

T1 sequence (P06276 whole entry): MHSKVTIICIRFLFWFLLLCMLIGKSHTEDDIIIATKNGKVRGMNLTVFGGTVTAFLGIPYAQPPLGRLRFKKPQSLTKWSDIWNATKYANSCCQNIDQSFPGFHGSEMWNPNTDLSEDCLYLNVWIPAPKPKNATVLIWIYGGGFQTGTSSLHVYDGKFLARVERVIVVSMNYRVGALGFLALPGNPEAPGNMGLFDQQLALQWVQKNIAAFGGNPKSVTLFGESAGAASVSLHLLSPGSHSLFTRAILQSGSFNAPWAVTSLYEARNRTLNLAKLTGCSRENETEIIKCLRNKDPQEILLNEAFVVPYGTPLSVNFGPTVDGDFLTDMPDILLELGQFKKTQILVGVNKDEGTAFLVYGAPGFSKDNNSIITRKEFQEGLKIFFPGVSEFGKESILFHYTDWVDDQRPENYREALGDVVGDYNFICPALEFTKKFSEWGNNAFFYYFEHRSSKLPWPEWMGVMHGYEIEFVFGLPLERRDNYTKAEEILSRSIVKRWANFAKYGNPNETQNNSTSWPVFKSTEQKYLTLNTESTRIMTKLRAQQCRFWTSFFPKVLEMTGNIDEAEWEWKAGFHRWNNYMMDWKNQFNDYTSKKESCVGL

Work on `C[C@]12CCNC1Nc1ccc(OC(=O)Nc3ccccc3)cc12` (stereo not given in full) yielded an IC50 [1] of 952 nM and an IC50 [2] of 231 nM.

`CNC(=O)Oc1ccc2c(c1)[C@]1(C)CCNC1N2` (stereo not given in full) was tested, and the IC50 [1] was 2.4 nM and the IC50 [2] was 10.9 nM.

In the case of `CN1CC[C@@]2(C)c3cc(O)ccc3N(C)[C@@H]12`, the IC50 [3] is reported as “No detectable activity” and the IC50 [4] is reported as “No detectable activity”.

For `CN1CC[C@@]2(C)C3=CC(=O)C(=O)C=C3N(C)C12` (stereo not given in full), the IC50 [3] was “No detectable activity” and the IC50 [4] was “No detectable activity”.

`C[C@]12CCN(Cc3ccccc3)C1N(Cc1ccccc1)c1ccc(OC(=O)Nc3ccccc3)cc12` (stereo not given in full) was tested, and the IC50 [3] was “No detectable activity” and the IC50 [4] was “No detectable activity”.

Work on `C[C@@]12CCNC1Nc1ccc(OC(=O)Nc3ccccc3)cc12` (stereo not given in full) yielded an IC50 [1] of 897 nM.

With `CNC(=O)Oc1ccc2c(c1)[C@@]1(C)CCN(Cc3ccccc3)C1N2Cc1ccccc1` (stereo not given in full) the IC50 [1] was 776 nM and the IC50 [2] was 3560 nM.

Compound `CNC(=O)Oc1ccc2c(c1)[C@@]1(C)CCNC1N2` (stereo not given in full) has an IC50 [1] of 237 nM and an IC50 [2] of 1490 nM.

With `CNC(=O)Oc1ccc2c(c1)[C@]1(C)CCN(Cc3ccccc3)C1N2Cc1ccccc1` (stereo not given in full) the IC50 [1] was 8.1 nM and the IC50 [2] was 1090 nM.

In the case of `CN1c2ccc(OC(=O)Nc3ccccc3)cc2[C@]2(C)CCNC12` (stereo not given in full), the IC50 [1] is reported as 612 nM.

`C[C@@]12CCN(Cc3ccccc3)C1N(Cc1ccccc1)c1ccc(OC(=O)Nc3ccccc3)cc12` (single isomer, unassigned; (-)) showed an IC50 [1] of 513 nM and an IC50 [2] of 41100 nM.
